Calls of active or inactive are those of the source. The rule behind the calls is not given here.
Columns and labels:
[1] = target: T1, Polyunsaturated fatty acid 5-lipoxygenase (Homo sapiens, UniProt P09917); assay: Inhibition of human recombinant 5-LO expressed in Escherichia coli BL21 using arachidonic acid as substrate preincubated for 10 mins followed by substrate addition and measured after 10 mins by RP-HPLC analysis
T1 sequence (P09917 whole entry): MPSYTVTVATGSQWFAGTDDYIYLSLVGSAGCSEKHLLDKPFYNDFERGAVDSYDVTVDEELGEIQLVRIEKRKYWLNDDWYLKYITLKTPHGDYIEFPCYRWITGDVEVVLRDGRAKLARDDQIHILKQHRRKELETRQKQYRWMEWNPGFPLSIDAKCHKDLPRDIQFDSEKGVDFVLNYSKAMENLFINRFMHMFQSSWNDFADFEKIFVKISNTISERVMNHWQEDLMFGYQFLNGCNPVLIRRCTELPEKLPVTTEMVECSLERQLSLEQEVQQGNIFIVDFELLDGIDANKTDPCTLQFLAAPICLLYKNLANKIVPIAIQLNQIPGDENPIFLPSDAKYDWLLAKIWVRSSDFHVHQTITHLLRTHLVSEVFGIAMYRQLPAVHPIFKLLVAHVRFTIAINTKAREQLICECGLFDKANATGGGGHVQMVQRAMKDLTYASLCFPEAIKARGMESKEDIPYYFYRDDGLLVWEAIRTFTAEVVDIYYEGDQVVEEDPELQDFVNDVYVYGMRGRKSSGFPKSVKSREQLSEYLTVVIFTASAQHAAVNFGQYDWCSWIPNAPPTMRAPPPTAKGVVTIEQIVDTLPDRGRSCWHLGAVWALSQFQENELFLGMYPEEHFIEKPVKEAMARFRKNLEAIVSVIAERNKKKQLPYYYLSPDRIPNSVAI

A549 = assay: Inhibition of PGE2 biosynthesis in IL-1β stimulated human A549 cells incubated for 24 hrs by ELISA; conditions: dose 5-10 µM
Macrophage = assay: Inhibition of 5-LO product formation in Staphylococcus aureus activated human monocyte derived macrophages at 10 uM preincubated for 15 mins followed by Staphylococcus aureus activation for 90 mins by UPLC-MS/MS analysis; type: functional, cell-based; conditions: time 105.0 min
J774.A1 [2] = assay: Modulation of PGE2 production in LPS-stimulated mouse J774.A1 cells at 1 uM incubated for 24 hrs by ELISA; type: functional, cell-based
Summary of the method: (§1)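 Murine J774A.1 macrophages were stimulated with LPS and exposed to test compounds. IL-6 and PGE2 released were measured in pg/mL. Mean ± SD.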

J774.A1 [3] = assay: Modulation of IL-6 production in LPS-stimulated mouse J774.A1 cells at 1 uM incubated for 24 hrs by ELISA; type: functional, cell-based; summary of the method: as §1
[4] = target: T2, Polyunsaturated fatty acid 5-lipoxygenase (Homo sapiens) (UniProt P09917); assay: Inhibition of human recombinant 5-LO expressed in Escherichia coli BL21 using arachidonic acid as substrate assessed as residual activity at 10 uM preincubated for 10 mins followed by substrate addition and measured after 10 mins by RP-HPLC analysis relative to control; conditions: time 20.0 min
T2 sequence (whole entry): T1 sequence (P09917 whole entry)

Mus musculus [5] = assay: Anti-inflammatory activity against CD-1 mouse model of zymosan-induced peritonitis assessed as reduction in IL-1beta level at 10 mg/kg, ip pretreated with zymosan for 30 mins followed by compound addition and measured after 4 to 24 hrs by ELISA; type: functional, organism-based; conditions: time 4-24 hrs
Summary of the method: (§2)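 Mice got zymosan 500 mg/kg i.p.; test compound was injected i.p. 30 min later. PBS-only controls were included, along with a dexamethasone (3 mg/kg) reference group. Peritoneal exudate was collected at 4 and 24 h. Total cells were counted, and IL-1β, IL-6, PGE2 and IL-10 were measured in exudate, normalized to exudate levels. Mean ± SD.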

Mus musculus [6] = assay: Anti-inflammatory activity against CD-1 mouse model of zymosan-induced peritonitis assessed as reduction in IL-10 level at 10 mg/kg, ip pretreated with zymosan for 30 mins followed by compound addition and measured after 24 hrs by ELISA; type: functional, organism-based; summary of the method: as §2
Mus musculus [7] = assay: Anti-inflammatory activity against CD-1 mouse model of zymosan-induced peritonitis assessed as reduction in PGE2 level at 10 mg/kg, ip pretreated with zymosan for 30 mins followed by compound addition and measured after 4 to 24 hrs by ELISA; type: functional, organism-based; conditions: time 4-24 hrs; summary of the method: as §2
Mus musculus [8] = assay: Anti-inflammatory activity against CD-1 mouse model of zymosan-induced peritonitis assessed as reduction in IL-6 level at 10 mg/kg, ip pretreated with zymosan for 30 mins followed by compound addition and measured after 4 to 24 hrs by ELISA; type: functional, organism-based; conditions: time 4-24 hrs; summary of the method: as §2
Mus musculus [9] = assay: (§3) Anti-inflammatory activity against CD-1 mouse model of zymosan-induced peritonitis assessed as reduction in leucocyte recruitment in lavage fluid at 1 to 10 mg/kg, ip pretreated with zymosan for 30 mins followed by compound addition and measured after 4 to 24 hrs by TC10 automated cell counter analysis; type: functional, organism-based; conditions: dose 1-10 mg/kg, time 4-24 hrs; summary of the method: as §2
Mus musculus [10] = assay: Anti-inflammatory activity against CD-1 mouse model of zymosan-induced peritonitis assessed as reduction in IL-6 level at 3 mg/kg, ip pretreated with zymosan for 30 mins followed by compound addition and measured after 4 to 24 hrs by ELISA; type: functional, organism-based; conditions: time 4-24 hrs
Mus musculus [11] = assay: Anti-inflammatory activity against CD-1 mouse model of zymosan-induced peritonitis assessed as reduction in IL-1beta level at 3 mg/kg, ip pretreated with zymosan for 30 mins followed by compound addition and measured after 4 to 24 hrs by ELISA; type: functional, organism-based; conditions: time 4-24 hrs
Mus musculus [12] = assay: Anti-inflammatory activity against CD-1 mouse model of zymosan-induced peritonitis assessed as reduction in PGE2 level at 3 mg/kg, ip pretreated with zymosan for 30 mins followed by compound addition and measured after 4 to 24 hrs by ELISA; type: functional, organism-based; conditions: time 4-24 hrs
Mus musculus [13] = assay: Anti-inflammatory activity against CD-1 mouse model of zymosan-induced peritonitis assessed as reduction in IL-10 level at 3 mg/kg, ip pretreated with zymosan for 30 mins followed by compound addition and measured after 24 hrs by ELISA; type: functional, organism-based
Mus musculus [14] = assay: as §3, with “peritoneal cavity” for “lavage fluid”, “3” for “1 to 10”; type: functional, organism-based; conditions: time 4-24 hrs

Structure (SMILES)	IC50 [1] [µM]	Activity [4] [%]	inhibition (A549)	5-LO product formation inhibition (active/inactive) (Macrophage)	Activity (J774.A1 [2])	Activity (J774.A1 [3])	other results
Cc1cc(C(=O)Nc2nnc(-c3ccc(-c4ccccc4N)cc3)s2)cc(Cl)n1	42.8		Dose-Dependent Effect	Active			
Nc1ccccc1-c1ccc(-c2nnc(NC(=O)c3c(Cl)ccnc3Cl)s2)cc1		75.9	Dose-Dependent Effect	Active			
C[C@@H]1C[C@H]2[C@@H]3CCC4=CC(=O)C=C[C@]4(C)[C@@]3(F)[C@@H](O)C[C@]2(C)[C@@]1(O)C(=O)CO							Activity (Mus musculus [10]): Active; Activity (Mus musculus [11]): Active; Activity (Mus musculus [12]): Active; Activity (Mus musculus [13]): Active; Activity (Mus musculus [14]): Active
Cc1cc(C(=O)Nc2nnc(-c3ccc(-c4cccc(O)c4)cc3)s2)cc(Cl)n1				inactive			

Now from value to compound, other results behind:

IC50 [1] [µM]	Activity [4] [%]	Structure (SMILES)	inhibition (A549)	5-LO product formation inhibition (active/inactive) (Macrophage)	Activity (J774.A1 [2])	Activity (J774.A1 [3])	other results
24.3		Nc1ccccc1-c1ccc(-c2nnc(NC(=O)c3ccccc3Br)s2)cc1	Dose-Dependent Effect	Active	Active	inactive	
	125	O=C(Nc1nnc(-c2ccc(-c3cccc(O)c3)cc2)s1)c1ccccc1Br		Active	Active	Active	Activity (Mus musculus [5]): Active; Activity (Mus musculus [6]): Active; Activity (Mus musculus [7]): Active; Activity (Mus musculus [8]): Active; Activity (Mus musculus [9]): Active
